Common to all, as to assay type: functional
Experiment [1] relates to HeLa. The experiment can be described thus: Cytotoxicity against human HeLa cells after 72 hrs. The settings on record: for CC50: Homo sapiens, HeLa, 72 h. The method, boiled down: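 About 10,000 cells per well in RPMI 1640 were preincubated 48 h without compound. The 10 test concentrations were then applied onto the monolayers and incubated 72 h at 37 °C in humidified 5% CO₂. Monolayers fixed with glutaraldehyde, stained with 0.05% methylene blue, and eluted with 0.33 N HCl; optical density measured at 630 nm.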

Experiment [2] deals with Mycobacterium kansasii. The experiment can be described thus: Antimicrobial activity against Mycobacterium kansasii My 6509/96 after 21 days. The settings on record: 504 h. An outline of the steps:
(§1)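 Run in Šula semisynthetic liquid medium containing bovine serum. Compounds added as DMSO solutions at final concentrations of […]. Each strain was also inoculated onto Löwenstein–Jensen medium to control inoculum sterility and growth.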

Experiment [3] concerns Mycobacterium avium. The experiment can be described thus: Antimicrobial activity against Mycobacterium avium My 330/88 after 21 days. The settings on record: 504 h.
Experiment [4] relates to Mycobacterium kansasii. The experiment is described as follows: Antimicrobial activity against Mycobacterium kansasii My 235/80 after 14 days. The settings on record: 336 h. The method, boiled down:
as §1

Experiment [5] relates to L929. The experiment can be described thus: Antiproliferative activity against mouse L929 cells after 72 hrs. The settings on record: L929, 72 h. The method, boiled down: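 About 10,000 adherent cells per well in RPMI 1640 with 10% heat-inactivated FBS and penicillin/streptomycin, without HEPES. Exposed to 10 concentrations for 72 h at 37 °C in humidified 5% CO₂. Monolayers fixed with glutaraldehyde, stained 15 min with 0.05% methylene blue, and eluted with 0.33 N HCl; OD read at 630 nm. GI50 derived from dose–response curves relative to control.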

Experiment [6] concerns Mycobacterium kansasii. The experiment can be described thus: Antimicrobial activity against Mycobacterium kansasii My 235/80 after 7 days. The conditions noted are these: 168 h. An outline of the steps: as §1
Experiment [7] concerns Mycobacterium tuberculosis. The experiment can be described thus: Antimicrobial activity against Mycobacterium tuberculosis My 331/88 after 21 days. The conditions noted are these: 504 h.
Experiment [8] concerns Mycobacterium kansasii. The experiment can be described thus: Antimicrobial activity against Mycobacterium kansasii My 235/80 after 21 days. The settings on record: 504 h. An outline of the steps:
as §1

Experiment [9] concerns Mycobacterium avium. The experiment is described as follows: Antimicrobial activity against Mycobacterium avium My 330/88 after 14 days. The settings on record: 336 h.
Experiment [10] relates to K562. The experiment can be described thus: Antiproliferative activity against human K562 cells after 72 hrs. The conditions noted are these: K562, 72 h. An outline of the steps: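 About 10,000 suspension cells per well in RPMI 1640 with 10% heat-inactivated FBS and penicillin/streptomycin, without HEPES. Exposed to 10 concentrations for 72 h at 37 °C in humidified 5% CO₂. Wells diluted 1:50 in CASYTON and counted electronically, each result the mean of three successive counts. GI50 is where the concentration–response curve crosses 50% of control cell count.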

The test system of experiment [11] is Mycobacterium tuberculosis. The experiment can be described thus: Antimicrobial activity against Mycobacterium tuberculosis My 331/88 after 14 days. The conditions noted are these: 336 h.
For experiment [12], the system named is Mycobacterium kansasii. The experiment is described as follows: Antimicrobial activity against Mycobacterium kansasii My 6509/96 after 7 days. The conditions noted are these: 168 h. The method, boiled down: as §1
Experiment [13] relates to Mycobacterium kansasii. The experiment is described as follows: Antimicrobial activity against Mycobacterium kansasii My 6509/96 after 14 days. The settings on record: 336 h. The method, boiled down:
as §1

Experiment [14] concerns Candida tropicalis. The experiment is described as follows: Antifungal activity against Candida tropicalis 156 after 48 hrs. The method, boiled down:
(§2)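 Modified NCCLS M27-A broth microdilution with clinical isolates subcultured on Sabouraud dextrose agar. Suspensions diluted 1:50 in RPMI 1640 to give a final inoculum of 0.5–2.5×10³ CFU/mL for yeasts or 0.5–5×10⁴ CFU/mL for molds. The RPMI had L-glutamine, no bicarbonate, and 0.165 M MOPS to pH 7.0. Twofold dilutions from 250 to 0.49. Plates held at 35 °C, humid, without agitation. MIC is the lowest concentration giving ≥80% inhibition versus drug-free control, read at 24 and 48 h.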

The test system of experiment [15] is Pichia kudriavzevii. The experiment is described as follows: Antifungal activity against Candida krusei E28 after 24 hrs. The method, boiled down:
as §2

Experiment [16] concerns Aspergillus fumigatus. The experiment is described as follows: Antifungal activity against Aspergillus fumigatus 231 after 48 hrs. The method, boiled down: as §2
Experiment [17] has as its system Candida albicans. The experiment can be described thus: Antifungal activity against Candida albicans ATCC 44859 after 48 hrs. The settings on record: ATCC 44859, 48 h. The method, boiled down: as §2
For experiment [18], the system named is Aspergillus fumigatus. The experiment is described as follows: Antifungal activity against Aspergillus fumigatus 231 after 24 hrs. The method, boiled down: as §2
In experiment [19] the test system is Lichtheimia corymbifera. The experiment can be described thus: Antifungal activity against Absidia corymbifera 272 after 48 hrs. An outline of the steps:
as §2

Experiment [20] relates to Pichia kudriavzevii. The experiment can be described thus: Antifungal activity against Candida krusei E28 after 48 hrs. The method, boiled down:
as §2

In experiment [21] the test system is Nakaseomyces glabratus. The experiment can be described thus: Antifungal activity against Candida glabrata 20/I after 24 hrs. The method, boiled down:
as §2

Experiment [22] relates to Trichosporon beigelii. The experiment is described as follows: Antifungal activity against Trichosporon beigelii 1188 after 48 hrs. An outline of the steps: as §2
For experiment [23], the system named is Candida albicans. The experiment can be described thus: Antifungal activity against Candida albicans ATCC 44859 after 24 hrs. The settings on record: ATCC 44859, 24 h. An outline of the steps:
as §2

In experiment [24] the test system is Trichosporon beigelii. The experiment is described as follows: Antifungal activity against Trichosporon beigelii 1188 after 24 hrs. The method, boiled down:
as §2

Experiment [25] concerns Candida tropicalis. The experiment is described as follows: Antifungal activity against Candida tropicalis 156 after 24 hrs. The method, boiled down: as §2
In experiment [26] the test system is Lichtheimia corymbifera. The experiment can be described thus: Antifungal activity against Absidia corymbifera 272 after 24 hrs. The method, boiled down:
as §2

Experiment [27] has as its system Nakaseomyces glabratus. The experiment can be described thus: Antifungal activity against Candida glabrata 20/I after 48 hrs. The method, boiled down: as §2

Values after ≈ are worked out from the molar mass of the structure shown.

In experiment [1], `Sc1nnnn1-c1ccc(Cl)cc1` had a CC10 of 26.4 µg/mL (≈ 124 µM). For the same molecule, the CC50 in experiment [1] was 48.9 µg/mL (≈ 230 µM). Besides, the minimum inhibitory concentration (MIC) in [2] was over 500 µM; in experiment [3] it was over 500 µM; in [4], over 500 µM; in experiment [6] it was 500 µM (≈ 106 µg/mL); in experiment [7], over 500 µM; in experiment [8], over 500 µM. The MIC is over 500 µM in experiment [9], 500 µM (≈ 106 µg/mL) in experiment [11], 250 µM (≈ 53.2 µg/mL) in [12] and 500 µM (≈ 106 µg/mL) in [13]. Also, the concentration for 50% growth inhibition (GI50) in experiment [5] is over 50 µg/mL; in [10], 42.6 µg/mL (≈ 200 µM).

Take `NNC(=O)c1ccncc1` [ISONIAZID]: the MIC in experiment [2] was 8 µM (≈ 1.1 µg/mL); in [3], over 250 µM; in experiment [4], over 250 µM; in experiment [6] it was over 250 µM; in experiment [7], 1 µM (≈ 0.137 µg/mL); in [8], over 250 µM. Further, the MIC in experiment [9] was over 250 µM; in experiment [11] it was 0.5 µM (≈ 0.0686 µg/mL); in [12], 4 µM (≈ 0.549 µg/mL); in [13], 4 µM (≈ 0.549 µg/mL).

On to `Sc1nnnn1-c1ccccc1`, for which the CC10 in experiment [1] came out at 40 µg/mL (≈ 224 µM). The molecule also came in with a CC50 in [1] of over 50 µg/mL. Further, the MIC in experiment [2], in [3], in [4], in experiment [6], in experiment [7] and in experiment [8] was over 500 µM throughout. The MIC in [9], in [11], in experiment [12] and in experiment [13] was over 500 µM throughout. Further, the GI50 in [5] and in [10] was over 50 µg/mL throughout.

As to `C[C@@H]1[C@H](O)[C@@H](C)/C=C/C=C/C=C/C=C/C=C/C=C/C=C/[C@H](O[C@@H]2O[C@H](C)[C@@H](O)[C@H](N)[C@@H]2O)C[C@@H]2O[C@](O)(C[C@@H](O)C[C@@H](O)[C@H](O)CC[C@@H](O)C[C@@H](O)CC(=O)O[C@H]1C)C[C@H](O)[C@H]2C(=O)O` [AMPHOTERICIN B], the MIC was determined as 0.07 µM (≈ 0.0647 µg/mL) in experiment [14]; 0.14 µM (≈ 0.129 µg/mL) in [15]; 0.27 µM (≈ 0.25 µg/mL) in [16]; 0.07 µM (≈ 0.0647 µg/mL) in experiment [17]; 0.27 µM (≈ 0.25 µg/mL) in experiment [18]; 2.16 µM (≈ 2 µg/mL) in [19]. Besides, the minimal inhibitory concentration (MIC) turned out to be 0.14 µM (≈ 0.129 µg/mL) in experiment [20]; 0.04 µM (≈ 0.037 µg/mL) in experiment [21]; 2.16 µM (≈ 2 µg/mL) in [22]; 0.02 µM (≈ 0.0185 µg/mL) in experiment [23]; 1.08 µM (≈ 0.998 µg/mL) in experiment [24]; 0.07 µM (≈ 0.0647 µg/mL) in [25]. Moreover, the MIC worked out at 1.08 µM (≈ 0.998 µg/mL) in experiment [26] and 0.14 µM (≈ 0.129 µg/mL) in experiment [27].

`Sc1nnnn1-c1ccc(Cl)c(Cl)c1` showed a CC10 in [1] of 18.1 µg/mL (≈ 73.2 µM). For the same molecule, half-maximal cytotoxicity in experiment [1] (CC50) was put at 33.3 µg/mL (≈ 135 µM). The MIC was 500 µM (≈ 124 µg/mL) in [2]; over 500 µM in experiment [3]; 500 µM (≈ 124 µg/mL) in [4]; 500 µM (≈ 124 µg/mL) in experiment [6]; 250 µM (≈ 61.8 µg/mL) in [7]; 500 µM (≈ 124 µg/mL) in experiment [8]. Further, the MIC in experiment [9] is over 250 µM; in [11] it was 250 µM (≈ 61.8 µg/mL); in experiment [12], 250 µM (≈ 61.8 µg/mL); in [13], 500 µM (≈ 124 µg/mL). For the same molecule, the GI50 was 33.4 µg/mL (≈ 135 µM) in experiment [5] and 31 µg/mL (≈ 125 µM) in experiment [10].

Usually CC50 stands for the concentration that lowers cell viability or growth by half. Read a high CC50 as better tolerance by the cells. The term MIC denotes the lowest concentration that inhibits growth of the organism. Higher therefore signals a less susceptible organism. Usually GI50 stands for the concentration giving 50% growth inhibition. A low value points to more potent growth inhibition.

For the origin of these results see ChEMBL document CHEMBL1143019, “Hybrid molecules of estrone: new compounds with potential antibacterial, antifungal, and antiproliferative activities” (2007).
